Laboratory results taken from ChEMBL document CHEMBL1136332, “Structure-activity relationship of triaryl propionic acid analogues on the human EP3 prostanoid receptor” (Bioorg Med Chem Lett, 2003).

target: T1, Prostaglandin E2 receptor EP3 subtype (Homo sapiens) (UniProt P43115); experiment: Ability to inhibit the binding of human Prostanoid EP3 receptor to PGE-2 using EP3 functional assay
T1 sequence (whole entry): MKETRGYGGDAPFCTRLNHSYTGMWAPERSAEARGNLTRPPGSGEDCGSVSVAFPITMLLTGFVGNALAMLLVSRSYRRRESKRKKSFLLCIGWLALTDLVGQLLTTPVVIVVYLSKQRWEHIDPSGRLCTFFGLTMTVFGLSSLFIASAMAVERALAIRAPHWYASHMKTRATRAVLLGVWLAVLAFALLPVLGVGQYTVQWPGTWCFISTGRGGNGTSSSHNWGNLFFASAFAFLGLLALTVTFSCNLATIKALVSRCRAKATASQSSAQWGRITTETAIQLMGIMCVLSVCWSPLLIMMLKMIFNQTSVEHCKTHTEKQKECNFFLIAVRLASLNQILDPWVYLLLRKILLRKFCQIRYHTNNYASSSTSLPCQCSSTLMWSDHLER
Method in brief: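 HEL 92.1.7 human erythroleukemia cells, which endogenously express EP3, at 2×10⁵ cells per incubation in HBSS with RO-20174 and forskolin. Antagonist (0–3×10⁻⁶ M, 0.5% DMSO final) preincubated 10 min at 37 °C. Sulprostone (0–3×10⁻⁵ M) was then added as agonist for 10 min at 37 °C. The reaction was stopped by 3 min boiling, and cAMP was read by SPA.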

Kb	Compound
5.8 nM	O=C(O)C1CC1c1ccccc1-c1csc(-c2ccccc2OCc2ccccc2)c1 (configuration not stated)

target: Prostaglandin D2 receptor DP (human) (UniProt Q13258); experiment: Ability to inhibit the binding of human DP receptor to PGD-2
Sequence (Q13258 whole entry, looked up): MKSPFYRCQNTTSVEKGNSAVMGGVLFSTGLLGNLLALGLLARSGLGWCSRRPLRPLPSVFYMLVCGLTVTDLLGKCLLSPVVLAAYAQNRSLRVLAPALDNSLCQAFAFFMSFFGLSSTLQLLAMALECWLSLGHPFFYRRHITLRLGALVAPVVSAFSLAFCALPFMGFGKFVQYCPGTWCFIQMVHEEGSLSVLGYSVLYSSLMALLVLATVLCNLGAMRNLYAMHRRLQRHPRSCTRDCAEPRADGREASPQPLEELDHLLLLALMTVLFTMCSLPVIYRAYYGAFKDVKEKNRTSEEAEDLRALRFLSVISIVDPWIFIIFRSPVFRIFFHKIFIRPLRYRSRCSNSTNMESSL

Ki	Compound
120 nM	O=C(O)C1CC1c1ccccc1-c1csc(-c2ccccc2OCc2ccccc2)c1 (configuration not stated)

target: Prostaglandin F2-alpha receptor (Homo sapiens, UniProt P43088); experiment: Ability to inhibit the binding of human FP receptor to PGD-2
Sequence (P43088 whole entry): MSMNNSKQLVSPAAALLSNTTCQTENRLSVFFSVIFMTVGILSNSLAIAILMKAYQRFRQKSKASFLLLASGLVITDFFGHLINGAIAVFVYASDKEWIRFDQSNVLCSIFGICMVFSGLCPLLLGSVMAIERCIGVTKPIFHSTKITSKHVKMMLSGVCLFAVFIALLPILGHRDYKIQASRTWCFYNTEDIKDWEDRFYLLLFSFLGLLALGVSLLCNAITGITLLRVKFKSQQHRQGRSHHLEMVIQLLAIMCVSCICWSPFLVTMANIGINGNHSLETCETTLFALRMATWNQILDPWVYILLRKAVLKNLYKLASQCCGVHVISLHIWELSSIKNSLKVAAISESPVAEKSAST

Ki	Compound
22000 nM	O=C(O)C1CC1c1ccccc1-c1csc(-c2ccccc2OCc2ccccc2)c1 (configuration not stated)

target: Prostacyclin receptor (Homo sapiens, UniProt P43119); experiment: Ability to inhibit the binding of human IP receptor to Prostaglandin I2 receptor
Sequence (P43119 whole entry): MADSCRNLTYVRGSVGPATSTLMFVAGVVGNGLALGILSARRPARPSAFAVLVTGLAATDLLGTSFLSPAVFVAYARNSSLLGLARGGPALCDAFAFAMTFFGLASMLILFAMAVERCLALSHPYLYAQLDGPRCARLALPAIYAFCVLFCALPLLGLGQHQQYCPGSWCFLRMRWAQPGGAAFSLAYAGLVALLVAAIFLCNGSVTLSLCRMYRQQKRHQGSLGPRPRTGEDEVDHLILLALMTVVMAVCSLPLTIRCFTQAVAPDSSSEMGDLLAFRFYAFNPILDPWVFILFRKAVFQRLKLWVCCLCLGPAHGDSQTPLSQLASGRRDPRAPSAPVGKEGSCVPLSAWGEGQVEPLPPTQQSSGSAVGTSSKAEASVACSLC

Ki	Compound
710 nM	O=C(O)C1CC1c1ccccc1-c1csc(-c2ccccc2OCc2ccccc2)c1 (configuration not stated)

target: T2, Thromboxane A2 receptor (Homo sapiens, UniProt P21731); experiment: Ability to inhibit the binding of human Thromboxane A2 receptor to TXA2
T2 sequence (P21731 whole entry): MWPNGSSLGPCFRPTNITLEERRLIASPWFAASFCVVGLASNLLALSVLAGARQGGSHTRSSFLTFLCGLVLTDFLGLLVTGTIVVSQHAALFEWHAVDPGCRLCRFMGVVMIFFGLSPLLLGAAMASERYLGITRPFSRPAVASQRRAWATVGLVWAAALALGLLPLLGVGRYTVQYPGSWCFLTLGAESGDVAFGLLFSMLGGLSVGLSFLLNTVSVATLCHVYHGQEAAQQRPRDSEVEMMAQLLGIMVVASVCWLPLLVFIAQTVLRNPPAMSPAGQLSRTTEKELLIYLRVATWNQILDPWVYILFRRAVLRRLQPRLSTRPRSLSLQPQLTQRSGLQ

Ki	Compound
400 nM	O=C(O)C1CC1c1ccccc1-c1csc(-c2ccccc2OCc2ccccc2)c1 (configuration not stated)

target: T3, Prostaglandin E2 receptor EP3 subtype (Homo sapiens, UniProt P43115); experiment: Affinity at human Prostanoid EP3 receptor in the human embryonic kidney (HEK) 293 cell line.; type: cell-based, HEK293
T3 sequence (P43115 whole entry): T1 sequence (whole entry)

Ki	Compound
460 nM	CC(Cc1ccccc1-c1csc(-c2ccccc2OCc2ccccc2)c1)C(=O)O (configuration not stated)
21 nM	O=C(O)CCc1ccccc1-c1cccc(-c2ccccc2OCc2c(Cl)cccc2Cl)c1
1500 nM	O=C(O)CCc1ccccc1-c1cccc(-c2ccc(OCc3ccccc3)cc2)c1
23 nM	O=C(O)CCc1ccccc1-c1csc(-c2ccccc2OCc2ccccc2)c1
16 nM	O=C(CCc1ccccc1-c1cccc(-c2ccccc2OCc2ccccc2)c1)NS(=O)(=O)c1cccs1
89 nM	O=C(O)CCc1ccccc1-c1cccc(-c2ccccc2COc2ccccc2)c1
590 nM	O=C(O)CCCc1ccccc1-c1cccc(-c2ccccc2OCc2ccccc2)c1
820 nM	CC(Cc1ccccc1-c1cccc(-c2ccccc2OCc2ccccc2)c1)C(=O)O (configuration not stated)
750 nM	O=C(O)CCc1ccccc1-c1cccc(-c2ccccc2)c1
35 nM	CC(CC(=O)O)c1ccccc1-c1csc(-c2ccccc2OCc2ccccc2)c1 (configuration not stated)
84 nM	O=C(O)/C=C/c1ccccc1-c1cccc(-c2ccccc2OCc2ccccc2)c1
1600 nM	O=C(O)/C=C/c1ccccc1-c1ccc(Cl)c(Cl)c1
27 nM	O=C(O)CCc1ccccc1-c1cc(-c2ccccc2OCc2ccccc2)cs1
52 nM	O=C(O)CNc1ccccc1-c1csc(-c2ccccc2OCc2ccccc2)c1
3 nM	O=C(O)C1CC1c1ccccc1-c1csc(-c2ccccc2OCc2ccccc2)c1 (configuration not stated)
55 nM	O=C(O)CCc1ccccc1-c1cccc(-c2ccccc2OCc2ccccc2)c1
2300 nM	O=C(O)c1ccc(CCCc2ccccc2OCc2ccccc2)cc1
7 nM	Cc1cccc(/C=C/Cc2ccccc2/C=C/C(=O)O)c1OCc1ccccc1
1700 nM	O=C(O)Cc1ccccc1-c1cccc(-c2ccccc2OCc2ccccc2)c1
520 nM	O=C(O)CCc1ccccc1-c1ccc(-c2ccccc2OCc2ccccc2)s1

target: Prostaglandin E2 receptor EP4 subtype (Homo sapiens, UniProt P35408); experiment: Affinity at human Prostanoid EP4 receptor in the human embryonic kidney (HEK) 293 cell line.; type: cell-based, HEK293
Sequence (P35408 whole entry): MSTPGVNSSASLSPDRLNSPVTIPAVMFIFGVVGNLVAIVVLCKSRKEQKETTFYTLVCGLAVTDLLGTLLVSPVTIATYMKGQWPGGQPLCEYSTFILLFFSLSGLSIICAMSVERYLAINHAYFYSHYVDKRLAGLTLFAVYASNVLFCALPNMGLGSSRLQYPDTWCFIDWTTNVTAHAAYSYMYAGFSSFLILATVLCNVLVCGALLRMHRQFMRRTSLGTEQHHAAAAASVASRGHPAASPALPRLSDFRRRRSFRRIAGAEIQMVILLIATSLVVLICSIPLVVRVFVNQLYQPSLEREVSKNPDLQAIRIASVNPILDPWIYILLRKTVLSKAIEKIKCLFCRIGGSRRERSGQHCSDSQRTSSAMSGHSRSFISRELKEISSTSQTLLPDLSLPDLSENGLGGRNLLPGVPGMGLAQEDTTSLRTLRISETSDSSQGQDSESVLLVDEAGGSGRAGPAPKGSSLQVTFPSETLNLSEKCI

Ki	Compound
980 nM	CC(Cc1ccccc1-c1csc(-c2ccccc2OCc2ccccc2)c1)C(=O)O (configuration not stated)
1100 nM	O=C(O)CCc1ccccc1-c1cccc(-c2ccccc2OCc2c(Cl)cccc2Cl)c1
21000 nM	O=C(O)CCc1ccccc1-c1cccc(-c2ccc(OCc3ccccc3)cc2)c1
650 nM	O=C(O)CCc1ccccc1-c1csc(-c2ccccc2OCc2ccccc2)c1
1700 nM	O=C(CCc1ccccc1-c1cccc(-c2ccccc2OCc2ccccc2)c1)NS(=O)(=O)c1cccs1
1000 nM	O=C(O)CCc1ccccc1-c1cccc(-c2ccccc2COc2ccccc2)c1
2000 nM	O=C(O)CCCc1ccccc1-c1cccc(-c2ccccc2OCc2ccccc2)c1
1200 nM	CC(Cc1ccccc1-c1cccc(-c2ccccc2OCc2ccccc2)c1)C(=O)O (configuration not stated)
6000 nM	O=C(O)CCc1ccccc1-c1cccc(-c2ccccc2)c1
1100 nM	CC(CC(=O)O)c1ccccc1-c1csc(-c2ccccc2OCc2ccccc2)c1 (configuration not stated)
1700 nM	O=C(O)/C=C/c1ccccc1-c1cccc(-c2ccccc2OCc2ccccc2)c1
> 10000 nM	O=C(O)/C=C/c1ccccc1-c1ccc(Cl)c(Cl)c1
760 nM	O=C(O)CCc1ccccc1-c1cc(-c2ccccc2OCc2ccccc2)cs1
460 nM	O=C(O)CNc1ccccc1-c1csc(-c2ccccc2OCc2ccccc2)c1
300 nM	O=C(O)C1CC1c1ccccc1-c1csc(-c2ccccc2OCc2ccccc2)c1 (configuration not stated)
1800 nM	O=C(O)CCc1ccccc1-c1cccc(-c2ccccc2OCc2ccccc2)c1
440 nM	O=C(O)c1ccc(CCCc2ccccc2OCc2ccccc2)cc1
1900 nM	Cc1cccc(/C=C/Cc2ccccc2/C=C/C(=O)O)c1OCc1ccccc1
1100 nM	O=C(O)Cc1ccccc1-c1cccc(-c2ccccc2OCc2ccccc2)c1
1100 nM	O=C(O)CCc1ccccc1-c1ccc(-c2ccccc2OCc2ccccc2)s1

target: Prostaglandin E2 receptor EP2 subtype (Homo sapiens, UniProt P43116); experiment: Affinity at human Prostanoid EP2 receptor in the human embryonic kidney (HEK) 293 cell line.; type: cell-based, HEK293
Sequence (P43116 whole entry): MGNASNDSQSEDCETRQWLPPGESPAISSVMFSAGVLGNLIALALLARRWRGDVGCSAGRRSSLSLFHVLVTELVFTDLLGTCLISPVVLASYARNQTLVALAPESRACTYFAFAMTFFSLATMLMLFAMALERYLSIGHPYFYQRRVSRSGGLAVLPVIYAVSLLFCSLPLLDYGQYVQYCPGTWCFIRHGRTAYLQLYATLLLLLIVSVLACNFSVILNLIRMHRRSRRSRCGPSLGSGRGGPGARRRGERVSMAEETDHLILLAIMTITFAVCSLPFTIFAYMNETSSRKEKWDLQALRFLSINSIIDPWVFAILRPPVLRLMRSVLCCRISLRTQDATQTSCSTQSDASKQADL

Ki	Compound
5500 nM	CC(Cc1ccccc1-c1csc(-c2ccccc2OCc2ccccc2)c1)C(=O)O (configuration not stated)
4600 nM	O=C(O)CCc1ccccc1-c1cccc(-c2ccccc2OCc2c(Cl)cccc2Cl)c1
> 97000 nM	O=C(O)CCc1ccccc1-c1cccc(-c2ccc(OCc3ccccc3)cc2)c1
2500 nM	O=C(O)CCc1ccccc1-c1csc(-c2ccccc2OCc2ccccc2)c1
1600 nM	O=C(CCc1ccccc1-c1cccc(-c2ccccc2OCc2ccccc2)c1)NS(=O)(=O)c1cccs1
2900 nM	O=C(O)CCc1ccccc1-c1cccc(-c2ccccc2COc2ccccc2)c1
3500 nM	O=C(O)CCCc1ccccc1-c1cccc(-c2ccccc2OCc2ccccc2)c1
3600 nM	CC(Cc1ccccc1-c1cccc(-c2ccccc2OCc2ccccc2)c1)C(=O)O (configuration not stated)
8100 nM	O=C(O)CCc1ccccc1-c1cccc(-c2ccccc2)c1
4600 nM	CC(CC(=O)O)c1ccccc1-c1csc(-c2ccccc2OCc2ccccc2)c1 (configuration not stated)
830 nM	O=C(O)/C=C/c1ccccc1-c1cccc(-c2ccccc2OCc2ccccc2)c1
7500 nM	O=C(O)/C=C/c1ccccc1-c1ccc(Cl)c(Cl)c1
2900 nM	O=C(O)CCc1ccccc1-c1cc(-c2ccccc2OCc2ccccc2)cs1
2500 nM	O=C(O)CNc1ccccc1-c1csc(-c2ccccc2OCc2ccccc2)c1
2300 nM	O=C(O)C1CC1c1ccccc1-c1csc(-c2ccccc2OCc2ccccc2)c1 (configuration not stated)
10000 nM	O=C(/C=C/c1ccccc1-c1ccc(Cl)c(Cl)c1)NS(=O)(=O)c1cccs1
3700 nM	O=C(O)CCc1ccccc1-c1cccc(-c2ccccc2OCc2ccccc2)c1
150 nM	O=C(O)c1ccc(CCCc2ccccc2OCc2ccccc2)cc1
8100 nM	Cc1cccc(/C=C/Cc2ccccc2/C=C/C(=O)O)c1OCc1ccccc1
3600 nM	O=C(O)Cc1ccccc1-c1cccc(-c2ccccc2OCc2ccccc2)c1
4100 nM	O=C(O)CCc1ccccc1-c1ccc(-c2ccccc2OCc2ccccc2)s1

target: T4, Prostaglandin E2 receptor EP1 subtype (Homo sapiens, UniProt P34995); experiment: Affinity at human Prostanoid EP1 receptor in the human embryonic kidney (HEK) 293 cell line.; type: cell-based, HEK293
T4 sequence (P34995 whole entry): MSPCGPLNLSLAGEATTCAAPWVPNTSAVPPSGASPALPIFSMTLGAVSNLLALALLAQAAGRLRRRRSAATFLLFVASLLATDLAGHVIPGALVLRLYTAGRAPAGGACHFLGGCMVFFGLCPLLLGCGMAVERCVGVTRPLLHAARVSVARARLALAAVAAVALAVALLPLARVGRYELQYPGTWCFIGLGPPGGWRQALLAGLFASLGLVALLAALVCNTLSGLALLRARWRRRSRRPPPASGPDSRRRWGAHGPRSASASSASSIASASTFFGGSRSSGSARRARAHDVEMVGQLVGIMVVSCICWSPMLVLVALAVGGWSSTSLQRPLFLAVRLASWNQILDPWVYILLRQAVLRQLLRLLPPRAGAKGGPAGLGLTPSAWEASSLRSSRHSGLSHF

Ki	Compound
13000 nM	CC(Cc1ccccc1-c1csc(-c2ccccc2OCc2ccccc2)c1)C(=O)O (configuration not stated)
1100 nM	O=C(O)CCc1ccccc1-c1cccc(-c2ccccc2OCc2c(Cl)cccc2Cl)c1
> 97000 nM	O=C(O)CCc1ccccc1-c1cccc(-c2ccc(OCc3ccccc3)cc2)c1
17800 nM	O=C(O)CCc1ccccc1-c1csc(-c2ccccc2OCc2ccccc2)c1
2600 nM	O=C(CCc1ccccc1-c1cccc(-c2ccccc2OCc2ccccc2)c1)NS(=O)(=O)c1cccs1
9500 nM	O=C(O)CCc1ccccc1-c1cccc(-c2ccccc2COc2ccccc2)c1
11900 nM	O=C(O)CCCc1ccccc1-c1cccc(-c2ccccc2OCc2ccccc2)c1
8300 nM	CC(Cc1ccccc1-c1cccc(-c2ccccc2OCc2ccccc2)c1)C(=O)O (configuration not stated)
34000 nM	O=C(O)CCc1ccccc1-c1cccc(-c2ccccc2)c1
35000 nM	CC(CC(=O)O)c1ccccc1-c1csc(-c2ccccc2OCc2ccccc2)c1 (configuration not stated)
72000 nM	O=C(O)/C=C/c1ccccc1-c1cccc(-c2ccccc2OCc2ccccc2)c1
10000 nM	O=C(O)/C=C/c1ccccc1-c1ccc(Cl)c(Cl)c1
17500 nM	O=C(O)CCc1ccccc1-c1cc(-c2ccccc2OCc2ccccc2)cs1
85000 nM	O=C(O)CNc1ccccc1-c1csc(-c2ccccc2OCc2ccccc2)c1
48000 nM	O=C(O)C1CC1c1ccccc1-c1csc(-c2ccccc2OCc2ccccc2)c1 (configuration not stated)
8100 nM	O=C(/C=C/c1ccccc1-c1ccc(Cl)c(Cl)c1)NS(=O)(=O)c1cccs1
8300 nM	O=C(O)CCc1ccccc1-c1cccc(-c2ccccc2OCc2ccccc2)c1
230 nM	O=C(O)c1ccc(CCCc2ccccc2OCc2ccccc2)cc1
12000 nM	Cc1cccc(/C=C/Cc2ccccc2/C=C/C(=O)O)c1OCc1ccccc1
9300 nM	O=C(O)Cc1ccccc1-c1cccc(-c2ccccc2OCc2ccccc2)c1
27000 nM	O=C(O)CCc1ccccc1-c1ccc(-c2ccccc2OCc2ccccc2)s1
